For one series, the system named is Bacillus cereus. As to the kind of experiment: In vitro antibacterial activity measured as minimum inhibitory concentration was evaluated on Bacillus cereus ATCC 11778 (Bc). The format is functional. As to conditions: Bacillus cereus, ATCC 11778; read-out: MIC. In a few lines:
(§1)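 Serial 2-fold agar dilution in Mueller Hinton medium, run side by side with reference quinolones. Inoculum 10^5 cfu/mL; compound range 0.007–16 µg/mL.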

A further series deals with Bacillus subtilis. The series is described as follows: In vitro antibacterial activity measured as minimum inhibitory concentration was evaluated on Bacillus subtilis ATCC 6633(Bs). The format is functional. Conditions: Bacillus subtilis, ATCC 6633; read-out: MIC. In a few lines: as §1
In the next series the test system is Enterobacter cloacae. The series is described as follows: In vitro antibacterial activity measured as minimum inhibitory concentration, was evaluated on Enterobacter cloacae ATCC 23355 (Ecl). As to conditions: Enterobacter cloacae, ATCC 23355; read-out: MIC. The format is functional.
The test system of another series is Klebsiella pneumoniae. As to the kind of experiment: In vitro antibacterial activity measured as minimum inhibitory concentration was evaluated on klebsiella pneumoniae ATCC 10031 (Kp). The format is functional. As to conditions: Klebsiella pneumoniae, ATCC 10031; read-out: MIC. An outline of the steps: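 Serial 2-fold agar dilution in Mueller Hinton medium, run side by side with reference quinolones.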

Series [1] relates to Pseudomonas aeruginosa. As to the kind of experiment: In vivo efficacy as ED50 against Pseudomonas aeruginosa HS-116 by oral administration in mice. The format is functional. As to conditions: Pseudomonas aeruginosa, po; read-out: ED50. An outline of the steps:
(§2)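 Mice, 4 groups of 10, infected intraperitoneally with slightly more than the LD100 of the organism. A single oral dose was given immediately after infection, with four doses (one per group) chosen from in vitro activity. Survival was scored after one week. ED50 (total dose, mg/kg, protecting 50%) was interpolated among group survival rates.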

Series [2] relates to Staphylococcus aureus. As to the kind of experiment: In vivo efficacy as ED50 against Staphylococcus aureus HS-93 by oral administration in mice. Conditions: Staphylococcus aureus, po; read-out: ED50. Format: functional. An outline of the steps: as §2
Series [3] relates to Escherichia coli. The series is described as follows: In vivo efficacy as ED50 against Escherichia coli HM-42 by oral administration in mice. As to conditions: Escherichia coli, po; read-out: ED50. The format is functional. An outline of the steps:
as §2

Another series has as its system Proteus vulgaris. The series is described as follows: In vitro antibacterial activity measured as minimum inhibitory concentration was evaluated on proteus vulgaris ATCC 8427 (Pv). Format: functional. Conditions: Proteus vulgaris, ATCC 8427; read-out: MIC. In a few lines: as §1
For series [4], the system named is Pseudomonas aeruginosa. The series is described as follows: In vitro antibacterial activity measured as minimum inhibitory concentration was evaluated on Pseudomonas aeruginosa ATCC 10145 (Pa). Format: functional. Conditions: Pseudomonas aeruginosa, ATCC 10145; read-out: MIC. An outline of the steps:
as §1

Series [5] has as its system Staphylococcus aureus. As to the kind of experiment: In vitro antibacterial activity measured as minimum inhibitory concentration was evaluated on Staphylococcus aureus ATCC 25178 (Sa). The format is functional. Conditions: Staphylococcus aureus, ATCC 25178; read-out: MIC. In a few lines:
as §1

In series [6] the test system is Staphylococcus epidermidis. As to the kind of experiment: In vitro antibacterial activity measured as minimum inhibitory concentration was evaluated on Staphylococcus epidermidis ATCC 155-1 (Se). Format: functional. As to conditions: Staphylococcus epidermidis, ATCC 155-1; read-out: MIC. In a few lines:
as §1

A further series has as its system Enterococcus faecalis. As to the kind of experiment: In vitro antibacterial activity measured as minimum inhibitory concentration was evaluated on Streptococcus faecalis ATCC 10541 (Sf). Format: functional. As to conditions: Enterococcus faecalis, ATCC 10541; read-out: MIC. In a few lines: as §1
The subject of series [7] is Escherichia coli. The series is described as follows: In vitro antibacterial activity measured as minimum inhibitory concentration, was evaluated on Escherichia coli ATCC 23559(Ec). Conditions: Escherichia coli, ATCC 23559; read-out: MIC. Format: functional. In a few lines: as §1
The conditions of series [8]: mouse, in vivo, po, 50 mg/kg.
The test system of the next series is Morganella morganii. The series is described as follows: In vitro antibacterial activity measured as minimum inhibitory concentration was evaluated on morganella morganii ATCC 8019 (Mm). The format is functional. Conditions: Morganella morganii, ATCC 8019; read-out: MIC. An outline of the steps: as §1

≈ marks a conversion by molar mass, not a printed value.

`C[C@H]1[C@H](N)CN1c1nc2c(cc1F)c(=O)c(C(=O)O)cn2-c1ccc(F)cc1F` (single isomer, unassigned): the minimal inhibitory concentration (MIC) (in general, the lowest concentration that inhibits growth of the organism) with Bacillus cereus turned out to be 0.06 µg/mL (≈ 0.148 µM); in the series on Bacillus subtilis, 0.015 µg/mL (≈ 0.0371 µM); in the series on Enterobacter cloacae it was 0.06 µg/mL (≈ 0.148 µM); with Klebsiella pneumoniae, 0.015 µg/mL (≈ 0.0371 µM); with Proteus vulgaris, 0.5 µg/mL (≈ 1.24 µM); with Pseudomonas aeruginosa [4], 0.5 µg/mL (≈ 1.24 µM). The minimal inhibitory concentration (MIC) is 0.06 µg/mL (≈ 0.148 µM) in the series with Staphylococcus aureus [5], 0.12 µg/mL (≈ 0.297 µM) in [6], 0.5 µg/mL (≈ 1.24 µM) with Enterococcus faecalis and 0.06 µg/mL (≈ 0.148 µM) in the series with Escherichia coli [7]. Further, the ED50 (usually the dose at which the effect has come halfway, by size or by number of responders) with Pseudomonas aeruginosa [1] is 156 mg/kg; in the series on Staphylococcus aureus [2], 6.6 mg/kg; with Escherichia coli [3], 4.2 mg/kg. The AUC (as a rule, concentration integrated over time) in series [8] is 38200 ng·h/mL.

As to `C[C@H]1COc2c(N3CCN(C)CC3)c(F)cc3c(=O)c(C(=O)O)cn1c23.C[C@H]1COc2c(N3CCN(C)CC3)c(F)cc3c(=O)c(C(=O)O)cn1c23.O` [LEVOFLOXACIN], the MIC worked out at 0.25 µg/mL in the series on Bacillus cereus; 0.03 µg/mL in the series with Bacillus subtilis; 0.03 µg/mL in the series with Enterobacter cloacae; 0.03 µg/mL in the series on Klebsiella pneumoniae; 0.5 µg/mL in the series with Proteus vulgaris; 0.5 µg/mL with Pseudomonas aeruginosa [4]. Also, the minimal inhibitory concentration (MIC) in the series with Staphylococcus aureus [5] is 0.25 µg/mL; in series [6], 0.12 µg/mL; with Enterococcus faecalis it was 0.25 µg/mL; in the series with Morganella morganii, 0.03 µg/mL. The results for the ED50 in the series with Pseudomonas aeruginosa [1], in the series on Staphylococcus aureus [2] and in the series with Escherichia coli [3] were 109 mg/kg, 14 mg/kg and 5 mg/kg, respectively. Also, in series [8], the AUC came out at 10200 ng·h/mL.

Consider `CCn1cc(C(=O)O)c(=O)c2cc(F)c(N3C[C@H](N)[C@H]3C)c(F)c21`, for which the MIC in the series on Bacillus cereus stood at 0.25 µg/mL (≈ 0.741 µM); in the series with Bacillus subtilis, 0.12 µg/mL (≈ 0.356 µM); with Enterobacter cloacae, 0.12 µg/mL (≈ 0.356 µM); in the series on Klebsiella pneumoniae, 0.06 µg/mL (≈ 0.178 µM); in the series with Proteus vulgaris, 0.5 µg/mL (≈ 1.48 µM); with Pseudomonas aeruginosa [4] it was 2 µg/mL (≈ 5.93 µM). Besides, the MIC with Staphylococcus aureus [5] was 0.25 µg/mL (≈ 0.741 µM); in series [6] it was 0.25 µg/mL (≈ 0.741 µM); in the series with Enterococcus faecalis, 2 µg/mL (≈ 5.93 µM); with Escherichia coli [7], 0.12 µg/mL (≈ 0.356 µM); in the series on Morganella morganii, 0.12 µg/mL (≈ 0.356 µM). Besides, the ED50 was determined as 60 mg/kg in the series with Pseudomonas aeruginosa [1], 5.9 mg/kg with Staphylococcus aureus [2] and 3.9 mg/kg in the series on Escherichia coli [3]. The compound further displayed an AUC in [8] of 21000 ng·h/mL.

As for `CC1C(N)CN1c1c(F)cc2c(=O)c(C(=O)O)cn3c2c1OC[C@@H]3C` (single isomer, unassigned), the minimal inhibitory concentration (MIC) stood at 0.06 µg/mL (≈ 0.173 µM) in the series on Bacillus cereus; 0.015 µg/mL (≈ 0.0432 µM) with Bacillus subtilis; 0.015 µg/mL (≈ 0.0432 µM) in the series on Enterobacter cloacae; 0.015 µg/mL (≈ 0.0432 µM) in the series with Klebsiella pneumoniae; 0.06 µg/mL (≈ 0.173 µM) with Proteus vulgaris; 0.25 µg/mL (≈ 0.72 µM) in the series with Pseudomonas aeruginosa [4]. Moreover, the MIC is 0.015 µg/mL (≈ 0.0432 µM) in the series with Staphylococcus aureus [5]; 0.015 µg/mL (≈ 0.0432 µM) in series [6]; 0.12 µg/mL (≈ 0.345 µM) with Enterococcus faecalis; 0.015 µg/mL (≈ 0.0432 µM) in the series on Escherichia coli [7]; 0.015 µg/mL (≈ 0.0432 µM) with Morganella morganii. Besides, the figures for the ED50 in the series on Pseudomonas aeruginosa [1], in the series on Staphylococcus aureus [2] and with Escherichia coli [3] were 26 mg/kg, 6.9 mg/kg and 5.9 mg/kg, respectively. In addition, the AUC in series [8] was found to be 2300 ng·h/mL.

With `O=C(O)c1cn(C2CC2)c2cc(N3CCNCC3)c(F)cc2c1=O` [CIPROFLOXACIN], the figures for the ED50 in the series on Pseudomonas aeruginosa [1] and with Escherichia coli [3] were 70 mg/kg and 3 mg/kg, respectively. This compound also registered an AUC in [8] of 2300 ng·h/mL.

For `C[C@H]1COc2c(N3CC(C)(N)C3)c(F)cc3c(=O)c(C(=O)O)cn1c23`, the minimum inhibitory concentration (MIC) with Bacillus cereus amounted to 0.25 µg/mL (≈ 0.72 µM); in the series on Bacillus subtilis it was 0.015 µg/mL (≈ 0.0432 µM); in the series on Enterobacter cloacae, 0.015 µg/mL (≈ 0.0432 µM); in the series on Klebsiella pneumoniae it was 0.015 µg/mL (≈ 0.0432 µM); in the series with Proteus vulgaris it was 0.25 µg/mL (≈ 0.72 µM); in the series with Pseudomonas aeruginosa [4], 0.5 µg/mL (≈ 1.44 µM). Besides, the minimum inhibitory concentration (MIC) with Staphylococcus aureus [5] is 0.25 µg/mL (≈ 0.72 µM); in [6], 0.12 µg/mL (≈ 0.345 µM); in the series on Enterococcus faecalis it was 0.5 µg/mL (≈ 1.44 µM); with Escherichia coli [7], 0.015 µg/mL (≈ 0.0432 µM); with Morganella morganii it was 0.015 µg/mL (≈ 0.0432 µM). The results for the 50% effective dose (ED50) in the series with Pseudomonas aeruginosa [1], in the series on Staphylococcus aureus [2] and in the series with Escherichia coli [3] were 121 mg/kg, 19.1 mg/kg and 6.7 mg/kg, respectively. Moreover, the AUC in series [8] was found to be 8500 ng·h/mL.

(Values after ChEMBL document CHEMBL1128288, “7-Azetidinylquinolones as antibacterial agents. 3. Synthesis, properties and structure-activity relationships of the stereoisomers containing a 7-(3-amino-2-methyl-1-azetidinyl) moiety” (J Med Chem, 1995).)
